Results reported in the RNAGym collection of RNA variant scans (doi:10.1126/science.aae0568).
This sample holds only a part of the variants without activity.

B1: tRNA (parent)
chain: GUUCCGUUGGCGUAAUGGUAACGCGUCUCCCUCCUAAGGAGAAGACUGCGGGUUCGAGUCCCGUACGGAACG

Variants of: B1
Assay: yeast fitness relative to wild type (ratio to wild type); higher = fitter; tRNA-Arg(CCU), competitive growth, 37 C, YPD
In short: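 Start and end populations of a pooled competition were compared by 100-nucleotide paired-end sequencing of gene amplicons. The Saccharomyces cerevisiae strains carried tRNA-Arg(CCU) gene variants at the native genomic locus, synthesised with a 3% per-site mutation rate at 69 sites, and competed in YPD at 37°C for 24 hours in six parallel replicates. Darwinian fitness relative to wild type was based on the change in genotype frequencies. Genotypes required ≥ 100 starting reads, and estimates < 0.5 were set to 0.5.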

| Variant | yeast fitness |
| --- | --- |
| GUUCCGUUGGCGUAAUGGUAACGCGUCUCCCUCCUAAGGAGUAGACUGCGGGUUCGAGUCCCGUACGGACCG [A42U A70C] | 1.01 |
| GUUCCGUUGGCGUAAUGGUAACGCGUCUCCCUCCUAAGGAGUAGACUGCGGGUUCGAGUCCCGUACGGAGCG [A42U A70G] | 1 |
| GUUCCGUUGGCGUAAUGGUAACGCGUCUCCCUCCUAAGGAGUAGACUGCGGGUUCGAGUCCCGUACGGAUCG [A42U A70U] | 0.919 |
| GUUCCGUUGGCGUAAUGGUAACGCGUCUCCCUCCUAAGGAGACGACUGCGGGUUCGCGUCCCGUACGGAUCG [A43C A57C A70U] | 0.53 |
| GUUCCGUUGGCGUAAUGGUAACGCGUCUCCCUCCUAAGGAGUAGACUGCGGGUUCGAGUCCCGUGCGGCACG [A42U A65G A69C] | 0.595 |
| GUUCCGUUGGCGUAAUGGUAACGCGUCUCCCUCCUAAGGAGUAGACUGCGGGUUAGAGUCCCGUACGGAACG [A42U C55A] | 0.584 |
| GUUCCGUUGGCGUAAUGGUAACGCGUCUCCCUCCUAAGGAGUAGACUGCAGGUUCGAGUCCCGUACGGAACG [A42U G50A] | 0.743 |
| GUUCCGUUGGCGUAAUGGUAACGCGUCUCCCUCCUAAGGAGUAGACAGCGGGAUCGAGUCCCGUACGGAACG [A42U U47A U53A] | 0.727 |
| GUUCCGUUGGCGUAAUGGUAACGCGUCUCCCUCCUAAGGAGUAGACUGCGGGUUCGAGUCAAAUACGGAACG [A42U C61A C62A G63A] | 0.748 |
| GUUCCGUUGGCGUAAUGGUAACGCGUCUCCCUCCUAAGGAGUAGACUGCGGGUUCGAGUUCCGUACGGAACG [A42U C60U] | 0.769 |
| GUUCCGUUGGCGUAAUGGUAACGCGUCUCCCUCCUAAGGAGUAGACUGCGGGUUCGAGUGCCGUACGGAACG [A42U C60G] | 0.579 |
| GUUCCGUUGGCGUAAUGGUAACGCGUCUCCCUCCUAAGGAGUAGACUGCGGGUUCGAGUCCCGUGCGGAACG [A42U A65G] | 1.01 |
| GUUCCGUUGGCGUAAUGGUAACGCGUCUCCCUCCUAAGGAGUAGACUGCGGGUUCGAGUCCCGUUCGGAACG [A42U A65U] | 0.741 |
| GUUCCGUUGGCGUAAUGGUAACGCGUCUCCCUCCUAAGGAGUAGACUGCGGGUUCGUCUCCCGUACGGAACG [A42U A57U G58C] | 0.542 |
| GUUCCGUUGGCGUAAUGGUAACGCGUCUCCCUCCUAAGGAGUAGACUGCGGGUCCGAGUCCCGUACGGAACG [A42U U54C] | 0.897 |
| GUUCCGUUGGCGUAAUGGUAACGCGUCUCCCUCCUAAGGAGUAGACUGCGGGUGCGAGUCCCGUACGGAACG [A42U U54G] | 0.605 |
| GUUCCGUUGGCGUAAUGGUAACGCGUCUCCCUCCUAAGGAGUAGACUGCGGGUUCGACAUCCGUACGGAACG [A42U G58C U59A C60U] | 0.659 |
| GUUCCGUUGGCGUAAUGGUAACGCGUCUCCCUCCUAAGGAGUAGACUGCGGGUUCGAGUCCCGUACUGAACG [A42U G67U] | 0.813 |
| GUUCCGUUGGCGUAAUGGUAACGCGUCUCCCUCCUAAGGAGUAGACUGCGGGUUCGAGUCCCGUACAGAACG [A42U G67A] | 0.758 |

| Variant | yeast fitness |
| --- | --- |
| GUUCCGUUGGCGUAAUGGUAACGCGUCUCCCUCCUAAGGAGUAGACUGCGGGUUCGAGACCCGGACGGAACG [A42U U59A U64G] | ≤ 0.5 |
| GUUCCGUUGGCGUAAUGGUAACGCGUCUCCCUCCUAAGGAGUAGACUGCGGGUUCGAGUCCAGUACGGAACG [A42U C62A] | 0.636 |
| GUUCCGUUGGCGUAAUGGUAACGCGUCUCCCUCCUAAGGAGUAGACUGCAGGUUCGAGUCCCCUACAGAACG [A42U G50A G63C G67A] | ≤ 0.5 |
| GUUCCGUUGGCGUAAUGGUAACGCGUCUCCCUCCUAAGGAGUAGAGUGCGGGUUCGAGUCCCGUACGGAACG [A42U C46G] | 1.12 |
| GUUCCGUUGGCGUAAUGGUAACGCGUCUCCCUCCUAAGGAGUAGACUGCGGGUUCAAGUCCAGUACGGAACG [A42U G56A C62A] | 0.586 |
| GUUCCGUUGGCGUAAUGGUAACGCGUCUCCCUCCUAAGGAGUAGACUGCGGGUUCGAGUCCCGUACCGCACG [A42U G67C A69C] | 0.573 |
| GUUCCGUUGGCGUAAUGGUAACGCGUCUCCCUCCUAAGGAGUAGACUGCGGGUUCGAGUCCCGUACGCAACG [A42U G68C] | 0.664 |
| GUUCCGUUGGCGUAAUGGUAACGCGUCUCCCUCCUAAGGAGUAGACUGCGGGUUCGAGUCCCGUACGUAACG [A42U G68U] | 0.744 |
| GUUCCGUUGGCGUAAUGGUAACGCGUCUCCCUCCUAAGGAGUAGACUGCGGGUUCGAGUCCCGUAAGGAACG [A42U C66A] | 0.702 |
| GUUCCGUUGGCGUAAUGGUAACGCGUCUCCCUCCUAAGGAGACGACUGCGGGUUCGAGUCCCGUCCGGAACG [A43C A65C] | 1.03 |
| GUUCCGUUGGCGUAAUGGUAACGCGUCUCCCUCCUAAGGAGACGACUGCGGGUUCGAGUCCCGUACGGAUCG [A43C A70U] | 1.06 |
| GUUCCGUUGGCGUAAUGGUAACGCGUCUCCCUCCUAAGGAGUAGACUGCGGGGUCGAGUCCCGUACGGAUCG [A42U U53G A70U] | ≤ 0.5 |
| GUUCCGUUGGCGUAAUGGUAACGCGUCUCCCUCCUAAGGAGUAGACAGCGAGUUCGAGUCCCGUACGGAACG [A42U U47A G51A] | ≤ 0.5 |
| GUUCCGUUGGCGUAAUGGUAACGCGUCUCCCUCCUAAGGAGACGACUGCGGGUUCGUGUCCGGUACGGAACG [A43C A57U C62G] | 0.571 |
| GUUCCGUUGGCGUAAUGGUAACGCGUCUCCCUCCUAAGGAGUACACUGCGGGUUCGAGUCCCGUACGGAACG [A42U G44C] | 0.842 |
| GUUCCGUUGGCGUAAUGGUAACGCGUCUCCCUCCUAAGGAGACGGCUGCGGGUUCGAGUCCCGUACAGAACG [A43C A45G G67A] | 0.659 |
| GUUCCGUUGGCGUAAUGGUAACGCGUCUCCCUCCUAAGGAGUAGACCGCGGGUUCGAGUCCCGUACGGAACG [A42U U47C] | 0.939 |
| GUUCCGUUGGCGUAAUGGUAACGCGUCUCCCUCCUAAGGAGUAGACAGCGGGUUCGAGUCCCGUACGGAACG [A42U U47A] | 0.789 |
| GUUCCGUUGGCGUAAUGGUAACGCGUCUCCCUCCUAAGGAGUAGACUGCGGCUUCGAGUCCCGUACGGAGCG [A42U G52C A70G] | 0.521 |
